# Results: publication PMC11758009 (Scientific Reports, 2025)
# Key:
# [1] = system: LAT1, LAT2, LAT3, LAT4, B^0AT1, ATB^0,+; conditions: cited from earlier work
# LAT1 [2] = biological target: T1, LAT1 (Homo sapiens, UniProt Q01650); experiment: Inhibition of L-[14C]leucine uptake in HEK293-hLAT1 cells; assay type: cell-based
# Procedure, shortened: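 HEK293-hLAT1 cells grown 2 days on poly-D-lysine, then preincubated 10 min at 37 °C in Na⁺-free choline-HBSS (HEPES, pH 7.4). L-[¹⁴C]leucine (1–400 µM) uptake for 1 min, with test compound added from DMSO alongside the substrate at two levels (0.1/0.5 or 1/5 µM) or with DMSO alone. Cells washed ice-cold, lysed in NaOH, counted by scintillation, normalised to BCA protein. Michaelis–Menten and Lineweaver–Burk fits gave Ki; mean ± S.D., n = 4.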
# Target sequence in this assay (Q01650 whole entry): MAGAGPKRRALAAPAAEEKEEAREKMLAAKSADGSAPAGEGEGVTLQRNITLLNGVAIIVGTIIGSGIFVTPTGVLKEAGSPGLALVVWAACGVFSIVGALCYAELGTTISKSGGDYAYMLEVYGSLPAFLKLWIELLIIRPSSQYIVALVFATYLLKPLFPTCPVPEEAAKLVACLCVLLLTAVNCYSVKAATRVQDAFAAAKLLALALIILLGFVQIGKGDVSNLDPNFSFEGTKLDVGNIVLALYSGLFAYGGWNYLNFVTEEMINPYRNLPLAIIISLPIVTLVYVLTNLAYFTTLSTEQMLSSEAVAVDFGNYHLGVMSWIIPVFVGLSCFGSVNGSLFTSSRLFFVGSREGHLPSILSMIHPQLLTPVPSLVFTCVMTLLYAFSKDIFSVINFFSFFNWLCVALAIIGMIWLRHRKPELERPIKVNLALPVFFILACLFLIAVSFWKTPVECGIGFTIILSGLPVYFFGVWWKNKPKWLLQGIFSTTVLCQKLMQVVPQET
# Target sequence in this assay (P08195 103-630 partner): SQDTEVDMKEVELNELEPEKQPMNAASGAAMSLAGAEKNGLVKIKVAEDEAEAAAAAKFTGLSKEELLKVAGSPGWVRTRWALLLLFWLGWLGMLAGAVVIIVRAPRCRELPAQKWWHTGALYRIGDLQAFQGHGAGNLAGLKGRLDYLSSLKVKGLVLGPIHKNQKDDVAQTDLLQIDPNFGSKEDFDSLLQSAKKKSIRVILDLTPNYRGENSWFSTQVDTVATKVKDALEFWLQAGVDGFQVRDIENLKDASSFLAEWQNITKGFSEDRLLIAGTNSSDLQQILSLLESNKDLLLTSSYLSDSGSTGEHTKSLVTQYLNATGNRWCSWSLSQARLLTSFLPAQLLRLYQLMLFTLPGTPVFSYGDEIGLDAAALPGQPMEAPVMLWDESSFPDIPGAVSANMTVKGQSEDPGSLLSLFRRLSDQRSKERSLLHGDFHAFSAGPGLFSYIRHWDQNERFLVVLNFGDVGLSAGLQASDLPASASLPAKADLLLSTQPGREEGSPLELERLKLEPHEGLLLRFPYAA
# human LAT2 = human LAT2 (Homo sapiens, UniProt Q9UHI5); experiment: Inhibition of L-[14C]alanine uptake in HEK293-hLAT2 cells; assay type: cell-based; conditions: 0.1, 1 and 10 µM compound, 1 µM L-[14C]alanine
# Procedure, shortened: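 Stable HEK293-hLAT2 cells were seeded at 2.4 × 10⁵ cells/well on poly-D-lysine and grown 2 days. They were pre-incubated 10 min at 37 °C in Na⁺-free HBSS (choline chloride, 25 mM HEPES, pH 7.4). Uptake of 1 µM L-[¹⁴C]alanine ran for 1 min, with test compound (from DMSO stocks) added together with substrate. Cells were washed ice-cold, lysed in 0.1 N NaOH, counted by liquid scintillation, and lysate protein was measured by BCA.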
# HEK293-hLAT1 cells = experiment: Cell proliferation assay; assay type: cell-based; conditions: Homo sapiens, 72 h, read-out: GI50 (proliferation)
# Procedure, shortened: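 HEK293 cells stably expressing human LAT1, kept in MEM with 10% FBS, non-essential amino acids and G418 (0.9 mg/mL) at 37 °C and 5% CO₂. Seeded at 1.5 × 10³ cells/well on poly-D-lysine and treated next day with test compound (0.003–30 µM) for 72 h. CCK-8 read-out. Inhibition = (C–T)/(C–T₀) × 100, with T₀ at 0 h. GI50 from curve fit; mean ± S.D., n = 4.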
# HEK293-hLAT2 cells = experiment: Cell proliferation assay; assay type: cell-based, human; conditions: 72 h, 0.003-30 µM
# Procedure, shortened: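 HEK293 cells stably expressing human LAT2, kept under G418 selection at 37 °C and 5% CO₂, were seeded at 1.5 × 10³ cells/well on poly-D-lysine. Next day they were exposed to test compound for 72 h, and cell number was read with CCK-8. Inhibition was calculated as (C – T)/(C – T₀) × 100, with T₀ taken at 0 h. GI₅₀ is the concentration giving 50% inhibition. Mean ± S.D., n = 4.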
# LAT1 [3] = biological target: T1, LAT1; experiment: Sustained inhibition assay; assay type: cell-based; conditions: reduction in inhibition over first 10 min after washout relative to 0 min
# Procedure, shortened: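 HEK293-hLAT1 cells exposed to test compound or 0.6% DMSO control in culture medium for 30 min at 37 °C. Washed three times and kept in fresh medium for 0, 10, 20, 30 or 60 min or 24 h. Then rinsed with Na⁺-free HBSS and given 1 µM L-[¹⁴C]leucine for 1 min. Uptake taken as % of control at each time. Reduction rate = (%uptake 10 min – %uptake 0 min)/(100 – %uptake 0 min) × 100. Three independent experiments, each in quadruplicate.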
# Target sequence in this assay (Q01650 whole entry): as the sequence (Q01650 whole entry) above
# Target sequence in this assay (P08195 103-630 partner): as the sequence (P08195 103-630 partner) above
# LAT1 [4] = biological target: T1, LAT1; experiment: Temperature-dependent uptake of 14C-labeled compound in HEK293-hLAT1 cells; assay type: cell-based; conditions: 1 µM 14C-labeled compound, 1 min, 37 °C vs on ice
# Procedure, shortened: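 HEK293-hLAT1 cells in Na⁺-free HBSS given 1 µM ¹⁴C-labelled test compound, or 1 µM L-[¹⁴C]leucine for comparison, for 1 min on ice or at 37 °C. Cell-associated radioactivity measured by scintillation counting of the lysate.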
# Target sequence in this assay (Q01650 whole entry): as the sequence (Q01650 whole entry) above
# Target sequence in this assay (P08195 103-630 partner): as the sequence (P08195 103-630 partner) above
# LAT1 [5] = biological target: T1, LAT1; experiment: Xenopus oocyte expression system, L-[14C]leucine uptake by LAT1; assay type: cell-based; conditions: 50 µM substrate, 30 min, Na+-free
# Procedure, shortened: (§1)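 Defolliculated Xenopus laevis oocytes injected with transporter cRNA (25 ng/oocyte) plus equimolar 4F2hc cRNA, and assayed 2–4 days later. Uptake of 50 µM L-[¹⁴C]leucine at room temperature with test compound at 1 or 10 µM. Buffers were ND96 (pH 7.5) or a Na⁺-free version with choline chloride in place of NaCl. Scintillation counting; mean ± S.D., n = 5–13, three oocyte batches.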
# Target sequence in this assay (Q01650 whole entry): as the sequence (Q01650 whole entry) above
# Target sequence in this assay (P08195 102-630 partner): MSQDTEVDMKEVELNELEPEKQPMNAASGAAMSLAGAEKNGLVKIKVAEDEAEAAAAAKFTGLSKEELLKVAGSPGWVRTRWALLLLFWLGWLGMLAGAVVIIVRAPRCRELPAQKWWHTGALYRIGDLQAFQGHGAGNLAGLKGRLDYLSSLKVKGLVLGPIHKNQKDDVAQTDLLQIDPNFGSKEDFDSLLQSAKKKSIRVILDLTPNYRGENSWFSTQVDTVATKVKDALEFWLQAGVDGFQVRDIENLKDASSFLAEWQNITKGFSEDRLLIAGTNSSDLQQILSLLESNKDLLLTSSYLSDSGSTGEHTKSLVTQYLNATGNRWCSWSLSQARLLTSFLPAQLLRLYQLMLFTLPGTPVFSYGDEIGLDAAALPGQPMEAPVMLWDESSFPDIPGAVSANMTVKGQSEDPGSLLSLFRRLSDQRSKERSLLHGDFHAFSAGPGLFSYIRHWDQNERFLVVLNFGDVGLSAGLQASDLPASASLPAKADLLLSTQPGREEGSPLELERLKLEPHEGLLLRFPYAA
# LAT2 = LAT2 (Homo sapiens, UniProt Q9UHI5); experiment: Xenopus oocyte expression system, L-[14C]alanine uptake by LAT2; assay type: cell-based; conditions: 1 and 10 µM compound; 50 µM substrate; 30 min
# Procedure, shortened: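 Defolliculated Xenopus laevis oocytes were injected with polyadenylated human LAT2 cRNA (25 ng/oocyte) plus equimolar 4F2hc cRNA. Water-injected oocytes served as controls. After 2–4 days, oocytes took up 50 µM ¹⁴C-labelled substrate for 30 min at room temperature, with or without test compound, in ND96 (pH 7.5) or its Na⁺-free choline chloride version. Radioactivity was determined by liquid scintillation counting.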
# LAT3 = LAT3 (Homo sapiens, UniProt O75387); experiment: Xenopus oocyte expression system, L-[14C]leucine uptake by LAT3; assay type: cell-based; conditions: 1 and 10 µM compound; 50 µM substrate; 30 min
# Procedure, shortened: (§2)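 Defolliculated Xenopus laevis oocytes injected with transporter cRNA (25 ng/oocyte), assayed 2–4 days after injection. Uptake at room temperature of 50 µM radiolabelled substrate with test compound at 1 or 10 µM. Buffers were ND96 (pH 7.5) for Na⁺-dependent transport, or a Na⁺-free version with choline chloride. Scintillation counting; mean ± S.D., n = 5–13, three independent oocyte batches.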
# LAT4 = LAT4 (Homo sapiens, UniProt Q8N370); experiment: Xenopus oocyte expression system, L-[14C]leucine uptake by LAT4; assay type: cell-based; conditions: 1 and 10 µM compound; 50 µM substrate; 30 min
# Procedure, shortened: as §2
# y^+LAT1 = y^+LAT1 (Homo sapiens, UniProt Q9UM01); experiment: Xenopus oocyte expression system, L-[14C]leucine uptake by y+LAT1; assay type: cell-based; conditions: 1 and 10 µM compound; 50 µM substrate; 30 min; ND96
# Procedure, shortened: as §1
# y^+LAT2 = y^+LAT2 (Homo sapiens, UniProt Q92536); experiment: Xenopus oocyte expression system, L-[14C]leucine uptake by y+LAT2; assay type: cell-based; conditions: 1 and 10 µM compound; 50 µM substrate; 30 min; ND96
# Procedure, shortened: as §1
# ATB^0,+ = ATB^0,+ (Homo sapiens, UniProt Q9UN76); experiment: Xenopus oocyte expression system, L-[14C]leucine uptake by ATB0,+; assay type: cell-based; conditions: 1 and 10 µM compound; 50 µM substrate; 30 min; ND96
# Procedure, shortened: (§3)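 Defolliculated Xenopus laevis oocytes injected with transporter cRNA (25 ng/oocyte) or with water as control, assayed 2–4 days after injection. Uptake over 30 min at room temperature of 50 µM labelled substrate: L-[¹⁴C]leucine for ATB0,+, L-[¹⁴C]tyrosine for TAT1, L-[¹⁴C]cystine for b0,+. Test compound at 1 or 10 µM. Scintillation counting; mean ± S.D., n = 5–13, three oocyte batches.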
# B^0AT1 = B^0AT1 (Homo sapiens, UniProt Q695T7); experiment: Xenopus oocyte expression system, L-[14C]leucine uptake by B0AT1; assay type: cell-based; conditions: 1 and 10 µM compound; 50 µM substrate; 30 min; ND96
# Procedure, shortened: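 B⁰AT1 cRNA (25 ng/oocyte) co-injected with equimolar collectrin cRNA into defolliculated Xenopus laevis oocytes, assayed 2–4 days later. Uptake of 50 µM L-[¹⁴C]leucine over 30 min at room temperature in ND96 (pH 7.5), with test compound at 1 or 10 µM. Water-injected oocytes served as controls. Scintillation counting; mean ± S.D., n = 5–13, three oocyte batches.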
# TAT1 = TAT1 (Homo sapiens, UniProt Q8TF71); experiment: Xenopus oocyte expression system, L-[14C]tyrosine uptake by TAT1; assay type: cell-based; conditions: 1 and 10 µM compound; 50 µM substrate; 30 min; Na+-free
# Procedure, shortened: as §3
# b^0,+ = experiment: Xenopus oocyte expression system, L-[14C]cystine uptake by b0,+; assay type: cell-based; conditions: 1 and 10 µM compound; 50 µM substrate; 30 min; Na+-free
# Procedure, shortened: as §3
# ASCT1 = ASCT1 (Homo sapiens, UniProt P43007); experiment: Xenopus oocyte expression system, L-[14C]alanine uptake by ASCT1; assay type: cell-based; conditions: 1 and 10 µM compound; 50 µM substrate; 30 min; ND96
# Procedure, shortened: as §2
# ASCT2 = ASCT2 (Homo sapiens, UniProt Q15758); experiment: Xenopus oocyte expression system, L-[14C]alanine uptake by ASCT2; assay type: cell-based; conditions: 1 and 10 µM compound; 50 µM substrate; 30 min; ND96
# Procedure, shortened: as §2
# SNAT1 = SNAT1 (Homo sapiens, UniProt Q9H2H9); experiment: Xenopus oocyte expression system, L-[14C]alanine uptake by SNAT1; assay type: cell-based; conditions: 1 and 10 µM compound; 50 µM substrate; 30 min; ND96
# Procedure, shortened: as §2
# SNAT2 = SNAT2 (Homo sapiens, UniProt Q96QD8); experiment: Xenopus oocyte expression system, L-[14C]alanine uptake by SNAT2; assay type: cell-based; conditions: 1 and 10 µM compound; 50 µM substrate; 30 min; ND96
# Procedure, shortened: as §2
# SNAT3 = SNAT3 (Homo sapiens, UniProt Q99624); experiment: Xenopus oocyte expression system, L-[14C]glutamine uptake by SNAT3; assay type: cell-based; conditions: 1 and 10 µM compound; 50 µM substrate; 30 min; ND96
# Procedure, shortened: as §2
# SNAT4 = SNAT4 (Homo sapiens, UniProt Q969I6); experiment: Xenopus oocyte expression system, L-[14C]alanine uptake by SNAT4; assay type: cell-based; conditions: 10 µM compound; 50 µM substrate; 30 min; ND96
# Procedure, shortened: as §2
# SNAT5 = SNAT5 (Homo sapiens, UniProt Q8WUX1); experiment: Xenopus oocyte expression system, L-[14C]glutamine uptake by SNAT5; assay type: cell-based; conditions: 1 and 10 µM compound; 50 µM substrate; 30 min; ND96
# Procedure, shortened: as §2
# S2-LAT1 cells = conditions: LAT1-expressing cells; cited from earlier work
# S2-LAT2 cells = conditions: LAT2-expressing cells; cited from earlier work
# biliary tract cancer = conditions: phase II, patients with biliary tract cancer; cited from earlier work
# [6] = patients with advanced solid tumors; cited from earlier work
# [7] = liver; cited from earlier work
# SNAT3, sequence (Q99624 whole entry): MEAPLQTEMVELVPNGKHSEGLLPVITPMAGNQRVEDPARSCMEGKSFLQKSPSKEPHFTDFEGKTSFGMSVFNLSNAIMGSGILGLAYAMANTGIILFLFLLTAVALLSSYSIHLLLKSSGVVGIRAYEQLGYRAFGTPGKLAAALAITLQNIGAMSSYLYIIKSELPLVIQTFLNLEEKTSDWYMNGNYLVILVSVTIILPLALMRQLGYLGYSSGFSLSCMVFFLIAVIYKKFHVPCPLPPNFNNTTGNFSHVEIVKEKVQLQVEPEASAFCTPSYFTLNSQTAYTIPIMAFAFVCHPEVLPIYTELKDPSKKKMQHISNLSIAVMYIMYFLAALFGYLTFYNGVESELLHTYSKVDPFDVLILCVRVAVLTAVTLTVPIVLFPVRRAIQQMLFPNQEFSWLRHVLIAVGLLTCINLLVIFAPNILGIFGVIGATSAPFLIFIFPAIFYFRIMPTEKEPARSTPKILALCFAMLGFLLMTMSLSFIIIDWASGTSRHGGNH
# LAT4, sequence (Q8N370 whole entry): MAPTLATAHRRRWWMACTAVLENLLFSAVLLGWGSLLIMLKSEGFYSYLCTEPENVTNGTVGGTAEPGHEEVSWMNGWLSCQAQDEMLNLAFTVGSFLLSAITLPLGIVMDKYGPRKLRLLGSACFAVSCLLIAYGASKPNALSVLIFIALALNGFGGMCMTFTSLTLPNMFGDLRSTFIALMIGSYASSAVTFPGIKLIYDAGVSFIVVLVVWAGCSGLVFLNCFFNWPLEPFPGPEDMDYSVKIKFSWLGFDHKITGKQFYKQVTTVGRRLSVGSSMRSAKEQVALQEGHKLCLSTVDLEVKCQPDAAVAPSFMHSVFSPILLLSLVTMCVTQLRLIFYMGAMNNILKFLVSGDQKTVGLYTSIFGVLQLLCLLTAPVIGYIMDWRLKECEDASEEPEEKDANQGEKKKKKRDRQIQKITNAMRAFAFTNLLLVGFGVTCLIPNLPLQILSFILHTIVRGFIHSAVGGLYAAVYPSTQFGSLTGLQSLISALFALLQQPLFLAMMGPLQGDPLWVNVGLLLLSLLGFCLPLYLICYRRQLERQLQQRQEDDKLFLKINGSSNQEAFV
# TAT1, sequence (Q8TF71 whole entry): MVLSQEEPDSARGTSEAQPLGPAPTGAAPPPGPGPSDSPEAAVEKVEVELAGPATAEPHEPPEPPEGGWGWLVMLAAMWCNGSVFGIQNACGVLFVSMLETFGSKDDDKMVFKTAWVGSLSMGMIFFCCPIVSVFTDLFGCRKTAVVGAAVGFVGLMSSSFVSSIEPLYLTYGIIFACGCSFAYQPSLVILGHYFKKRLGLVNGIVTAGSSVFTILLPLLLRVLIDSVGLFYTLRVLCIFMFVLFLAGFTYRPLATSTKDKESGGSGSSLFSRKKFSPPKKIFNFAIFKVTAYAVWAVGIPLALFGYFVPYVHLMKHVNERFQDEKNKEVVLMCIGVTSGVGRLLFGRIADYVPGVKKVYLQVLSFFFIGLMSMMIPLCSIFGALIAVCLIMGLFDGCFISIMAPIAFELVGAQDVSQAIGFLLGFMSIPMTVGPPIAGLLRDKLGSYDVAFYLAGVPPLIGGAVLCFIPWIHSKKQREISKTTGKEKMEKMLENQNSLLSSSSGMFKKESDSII
# SNAT2, sequence (Q96QD8 whole entry): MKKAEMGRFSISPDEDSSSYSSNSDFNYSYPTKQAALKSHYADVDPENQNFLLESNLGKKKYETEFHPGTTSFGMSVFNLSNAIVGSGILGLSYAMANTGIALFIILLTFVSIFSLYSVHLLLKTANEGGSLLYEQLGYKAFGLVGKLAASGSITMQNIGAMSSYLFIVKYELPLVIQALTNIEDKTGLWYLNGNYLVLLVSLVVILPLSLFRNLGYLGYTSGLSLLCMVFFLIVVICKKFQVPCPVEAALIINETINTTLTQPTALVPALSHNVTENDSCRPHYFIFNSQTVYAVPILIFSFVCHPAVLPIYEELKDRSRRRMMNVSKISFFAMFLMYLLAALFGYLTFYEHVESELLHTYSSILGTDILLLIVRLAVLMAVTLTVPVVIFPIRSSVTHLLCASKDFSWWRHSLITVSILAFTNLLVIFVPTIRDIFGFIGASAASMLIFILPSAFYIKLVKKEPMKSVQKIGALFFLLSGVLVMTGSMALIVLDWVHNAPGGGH
# human LAT2, sequence (Q9UHI5 whole entry): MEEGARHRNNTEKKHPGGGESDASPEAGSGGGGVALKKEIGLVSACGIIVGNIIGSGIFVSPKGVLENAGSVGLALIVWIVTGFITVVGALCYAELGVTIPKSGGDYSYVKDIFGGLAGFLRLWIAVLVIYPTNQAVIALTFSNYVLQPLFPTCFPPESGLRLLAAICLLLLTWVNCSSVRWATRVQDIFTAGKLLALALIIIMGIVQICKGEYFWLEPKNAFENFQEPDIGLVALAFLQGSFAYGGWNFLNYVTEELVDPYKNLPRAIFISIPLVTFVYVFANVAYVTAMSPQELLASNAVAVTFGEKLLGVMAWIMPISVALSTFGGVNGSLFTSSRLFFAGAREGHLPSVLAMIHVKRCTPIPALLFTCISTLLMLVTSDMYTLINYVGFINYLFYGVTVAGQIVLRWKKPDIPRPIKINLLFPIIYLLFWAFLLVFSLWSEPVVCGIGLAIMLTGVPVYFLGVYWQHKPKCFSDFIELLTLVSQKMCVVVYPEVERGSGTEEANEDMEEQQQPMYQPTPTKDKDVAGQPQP
# human LAT2, sequence (P08195 103-630 partner): as the sequence (P08195 103-630 partner) above
# LAT2, sequence (Q9UHI5 whole entry): as the sequence (Q9UHI5 whole entry) above
# LAT2, sequence (P08195 102-630 partner): as the sequence (P08195 102-630 partner) above
smiles,measurement,setting,value
NC1(C(=O)O)CC2CCC1C2 (centres unmarked) [BCH],Transporters inhibited,[1],"inhibit not only all system L transporters (LAT1, LAT2, LAT3, LAT4) but also B^0AT1 (system B^0) and ATB^0,+ (system B^0,+)"
"Nc1cc(COc2c(Cl)cc(C[C@H](N)C(=O)O)cc2Cl)c2oc(-c3ccccc3)nc2c1 [nanvuranlat, (2S)-2-amino-3-[4-[(5-amino-2-phenyl-1,3-benzoxazol-7-yl)methoxy]-3,5-dichlorophenyl]propanoic acid]",Ki,LAT1 [2],38.7 ± 5.1 nM
same,Inhibition of LAT1-mediated L-[14C]leucine uptake,"LAT1 [2]; 0.1, 1 and 10 µM compound, 1 µM L-[14C]leucine, HEK293-hLAT1",inhibited LAT1 in a concentration-dependent manner
same,Mode of LAT1 inhibition (Lineweaver-Burk plot),"LAT1 [2]; HEK293-hLAT1, L-[14C]leucine",competitive inhibitors
same,Inhibition of LAT2-mediated L-[14C]alanine uptake,human LAT2,neither compound exhibited inhibitory effects on LAT2
same,GI50,HEK293-hLAT1 cells,1830 ± 310 nM
same,Inhibition of proliferation,HEK293-hLAT2 cells,neither compound exhibited an inhibitory effect
same,Inhibition reduction rate,LAT1 [3],29.8%
same,Temperature dependence of cell-associated radioactivity (transport by LAT1),LAT1 [4],not transported by LAT1
same,Inhibition of LAT1-mediated L-[14C]leucine uptake,LAT1 [5]; 1 µM compound,significantly inhibited
same,Inhibition of LAT1-mediated L-[14C]leucine uptake,LAT1 [5]; 10 µM compound,significantly inhibited
same,Inhibition of LAT2-mediated L-[14C]alanine uptake,LAT2,neither nanvuranlat nor N-acetyl-nanvuranlat inhibited
same,Inhibition of LAT3-mediated L-[14C]leucine uptake,LAT3,no inhibitory effects
same,Inhibition of LAT4-mediated L-[14C]leucine uptake,LAT4,no inhibitory effects
same,Inhibition of y+LAT1-mediated L-[14C]leucine uptake,y^+LAT1,Neither compound inhibited
same,Inhibition of y+LAT2-mediated L-[14C]leucine uptake,y^+LAT2,Neither compound inhibited
same,"Inhibition of ATB0,+-mediated L-[14C]leucine uptake","ATB^0,+",Neither compound inhibited
same,Inhibition of B0AT1-mediated L-[14C]leucine uptake,B^0AT1,Neither compound inhibited
same,Inhibition of TAT1-mediated L-[14C]tyrosine uptake,TAT1,Neither compound inhibited
same,"Inhibition of b0,+-mediated L-[14C]cystine uptake","b^0,+",Neither compound inhibited
same,Inhibition of ASCT1-mediated L-[14C]alanine uptake,ASCT1,no significant inhibition
same,Inhibition of ASCT2-mediated L-[14C]alanine uptake,ASCT2,no significant inhibition
same,Inhibition of SNAT1-mediated L-[14C]alanine uptake,SNAT1,no significant inhibition
same,Inhibition of SNAT2-mediated L-[14C]alanine uptake,SNAT2,no significant inhibition
same,Inhibition of SNAT3-mediated L-[14C]glutamine uptake,SNAT3,no significant inhibition
same,Inhibition of SNAT4-mediated L-[14C]alanine uptake,SNAT4,non-significant trend towards inhibition
same,Inhibition of SNAT5-mediated L-[14C]glutamine uptake,SNAT5,no significant inhibition
same,Growth inhibition of S2-LAT1 cells,S2-LAT1 cells,potently inhibited the growth
same,Growth inhibition of S2-LAT2 cells,S2-LAT2 cells,minimal effects
same,Primary endpoint (progression-free survival),biliary tract cancer,met its primary endpoint of improving progression-free survival
same,Safety profile in clinical trials,[6],acceptable safety profile
same,Metabolism,[7],rapidly metabolized to its N-acetyl derivative in the liver
